# RGS4 block – RGS4 inhibitors, primary screen, cell-based, HEK293 M3R inducible RGS4, calcium flux. AID 463165, 2010. B-score at 10 µM. Regulator of G-protein signaling 4 (Homo sapiens), P49798. actives 0.45% (n = 310,000). Fluo-4 calcium flux; stronger effect = higher value; triggered by carbachol at its EC20;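 active = B-score, a plate-corrected calcium signal, over three deviations above library mean, with baseline fluorescence within five deviations of library mean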;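 also: RGS4 expression induced by doxycycline in cells with stable M3 receptor; B-score is computed from the integrated fluorescence ratio over baseline after carbachol; higher B-score means a larger calcium signal and so more RGS4 inhibition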
# Target sequence (P49798 whole entry, looked up): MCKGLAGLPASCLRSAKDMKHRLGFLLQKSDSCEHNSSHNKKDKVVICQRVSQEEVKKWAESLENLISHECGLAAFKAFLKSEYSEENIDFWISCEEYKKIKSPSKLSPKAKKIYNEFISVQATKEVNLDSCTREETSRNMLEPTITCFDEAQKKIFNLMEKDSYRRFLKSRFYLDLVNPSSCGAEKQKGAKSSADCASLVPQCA
# MrgX1 PAM – positive allosteric modulators of MrgX1, primary screen, HEK293 cells, Fluo-4 calcium flux; Mas-related G-protein coupled receptor member X1 (Homo sapiens), Q96LB2; FDSS; stronger effect = higher value; B-score at 10 µM; actives 0.63% (n = 310,000); AID 588675, 2011;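 active = plate-corrected calcium response at least 3 library SD above typical, normal starting fluorescence, not activating the receptor alone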;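 also: compound read alongside a low EC10 to EC30 dose of BAM8-22 agonist; peak minus trough fluorescence over baseline measured at the second addition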
# Target sequence (Q96LB2 whole entry, looked up): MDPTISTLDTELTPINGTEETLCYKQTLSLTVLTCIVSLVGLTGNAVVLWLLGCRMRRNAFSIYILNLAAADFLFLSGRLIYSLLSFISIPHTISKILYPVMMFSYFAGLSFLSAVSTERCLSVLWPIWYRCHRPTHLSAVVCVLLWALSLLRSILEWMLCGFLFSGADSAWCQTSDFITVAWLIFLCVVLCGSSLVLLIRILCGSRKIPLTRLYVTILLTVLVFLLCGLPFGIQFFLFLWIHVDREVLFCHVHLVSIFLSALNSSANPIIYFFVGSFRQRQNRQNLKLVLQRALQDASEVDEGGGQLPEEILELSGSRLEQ
# MrgX1 antag – antagonists of human MrgX1 receptor, primary screen, HEK293 cells, Fluo-4 calcium flux; actives 1.3% (n = 310,000); BAM8-22 antagonism; stronger effect = lower value; Mas-related G-protein coupled receptor member X1 (Homo sapiens), Q96LB2; B-score at 10 µM; AID 588676, 2011;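 active = calcium-response B-score plate-corrected more than 3 library SD below zero, starting fluorescence within 5 deviations, no agonist response on first addition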;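 also: peak minus trough fluorescence over baseline after final BAM8-22 challenge near maximal dose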
# RGS4 pot – RGS4 potentiators or activators, primary screen, cell-based, HEK293 M3R inducible RGS4, calcium flux | AID 463111, 2010 | actives 0.92% (n = 310,000) | carbachol calcium flux Fluo4; stronger effect = lower value | B-score at 10 µM;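 active = B-score of the integrated calcium signal more than 4 SD below the library mean, with starting fluorescence not abnormally high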;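 also: negative B-score means reduced calcium response which marks RGS4 activation or potentiation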
#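 test system = HEK293 cells with stable M3R and inducible RGS4 | schedule = recording 10 s baseline at 1 Hz, 100 s post-agonist | technique = Fluo4-AM (2 µM) calcium-flux fluorescence, kinetic read | measure = Agonist-evoked peak-minus-minimum fluorescence over baseline, integrated ratio, B score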
# MrgX1 ag – agonists of human MrgX1 receptor, primary screen, HEK293 cells, Fluo-4 calcium flux | Mas-related G-protein coupled receptor member X1 (Homo sapiens), Q96LB2 | Fluo-4 calcium fluorescence, agonist mode; stronger effect = higher value | B-score at 10 µM | actives 0.44% (n = 310,000) | AID 588627, 2011;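 active = calcium response B-score plate-corrected fluorescence ratio at least 3 library SD, with starting fluorescence B-score inside 5 SD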
#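 Test system: Stable human MrgX1 HEK293 cell line | Schedule: Overnight plating before 1 h dye loading | Read-out basis: Baseline-normalised fluorescence change ratio, B-scored | Detection: Kinetic calcium dye fluorescence, Fluo-4 NW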
# Active calls of the source: *; i = inactive; x = not tested or not shown. Most compounds without a hit are left out; they make up all but 3.5% or so of the library.
SMILES,RGS4 block,MrgX1 PAM,MrgX1 antag,RGS4 pot,MrgX1 ag
CC(C)Cc1nnc(NC(=O)CN2C(=O)c3ccccc3C2=O)s1,i,i,i,i,i
COc1cccc(NC(=O)c2ccnc(N3CCC(C(=O)NCc4ccccc4OC)CC3)c2)c1,i,i,i,i,i
NC(=O)C1CCN(C2=C(NS(=O)(=O)c3ccc(Cl)cc3)C(=O)c3ccccc3C2=O)CC1,i,9.9*,i,i,i
Cc1nn(CC(=O)N2CCOCC2)c(=O)c2ccccc12,i,i,i,i,i
CN(CC(O)CON=C1c2ccccc2-c2ccccc21)S(=O)(=O)c1ccc(Br)cc1 (configuration not stated),i,i,i,i,i
COc1ccc(NC(=O)N2CCCC2C(=O)Nc2ccc(C)cc2C)cc1 (configuration not stated),i,i,i,i,i
COc1ccc(-n2cc(-c3ccc(C)cc3)[n+]3c2SCC3)cc1,i,i,i,i,i
CCOc1ccc(NC(=O)CN(C)C(=O)CC2OC(=O)c3ccccc32)cc1OCC (configuration not stated),i,i,i,i,i
O=[N+]([O-])c1ccc(N/N=C/C=C/c2ccco2)cc1,i,i,-10*,-7.4*,i
Cc1sccc1C1C(C#N)=C(N)SC(N)=C1C#N,i,i,i,i,i
COc1ccc(-c2oc3ncnc(NCCCN4CCOCC4)c3c2-c2ccc(OC)cc2)cc1,i,i,i,i,i
CC(C)c1nc(CN(C)C(=O)N[C@H](C(=O)N[C@@H](Cc2ccccc2)C[C@H](O)[C@H](Cc2ccccc2)NC(=O)OCc2cncs2)C(C)C)cs1,i,i,i,i,i
c1ccc(CN2CCN(CCOCCOc3ccc4c(c3)CCC4)CC2)cc1,i,i,-5.6*,i,i
CN(C)CC/C=C1/c2ccccc2Sc2c(O)cc(Cl)cc21,i,i,i,-7.3*,i
O=[N+]([O-])c1ccc(N/N=C2\CC3CC=CC23)cc1 (configuration not stated),i,8.1*,i,i,i
CCOC(=O)C1CCN(c2c(NCCN(CC)c3ccccc3)c(=O)c2=O)CC1,i,10*,i,i,i
Cc1ccc(NC(=O)CN2C(=O)c3ccccc3C2=O)nc1,i,i,i,i,i
O=C(CN(Cc1ccc(F)cc1)C(=O)Cn1nnc2ccccc21)NCC1CCCO1 (configuration not stated),i,17*,i,i,i
CCOCCCn1c(=N)c(C(=O)NCc2ccc3c(c2)OCO3)cc2c(=O)n3cccc(C)c3nc21,i,i,i,-8.5*,i
O=C(O)C1Sc2[nH]c(=O)sc2C2c3cc(Cl)ccc3OC(=O)C12 (configuration not stated),i,i,i,i,i
COc1ccc(/C=C2/C(=N)N3N=C(CC(=O)N4CCCC4)SC3=NC2=O)cc1,i,i,i,i,35*
Cc1ccc(Cl)cc1NC(=O)COC(=O)CC1CC2CCC1C2 (configuration not stated),i,i,i,i,i
Cc1ccc(C2=CC(C)(c3ccc(C)cc3)Nc3nc(C(F)(F)F)nn32)cc1 (configuration not stated),i,i,i,-7*,i
COc1cccc(/C=N/NC(=O)c2oc3nc(-c4ccccc4)cc(-c4ccco4)c3c2N)c1,i,i,-4.7*,i,i
CCOc1ccccc1Nc1nnc(SCc2nnc(-c3cc(OC)c(OC)c(OC)c3)o2)s1,i,i,-6.2*,i,i
SMILES,RGS4 block,MrgX1 PAM,MrgX1 antag,RGS4 pot,MrgX1 ag
COc1cc(/C=N/Nc2nc(Nc3ccccc3)nc(N3CCOCC3)n2)ccc1OC(=O)c1ccco1,i,i,i,i,i
CN(CC(=O)Nc1ccccc1Cl)CC(=O)Nc1ccccc1[N+](=O)[O-],i,10*,i,i,i
Cc1ccc(-c2nc(CN(C)Cc3cccc4cnccc34)c(C)o2)s1,i,i,i,i,28*
Cc1cccc(-n2c(SCc3cc(=O)n4ccsc4n3)nc3ccccc32)c1,i,i,i,-7.4*,i
CC(C)n1nc(C(=O)Nc2cccc(S(=O)(=O)NCc3ccco3)c2)c2ccccc2c1=O,i,i,i,-7.2*,i
CC(C)Oc1ccc(/C=N/NC(=O)c2nnn(-c3nonc3N)c2CN(C)c2ccccc2)cc1,i,i,i,i,i
CNC(=S)N1N=C(c2ccc(Br)cc2)CC1c1ccc(Br)cc1 (configuration not stated),i,i,i,i,i
O=C(Cc1ccccc1[N+](=O)[O-])NCCSCc1c(F)cccc1Cl,i,i,i,i,i
CSCC[C@H](NC(=O)[C@@H]1Cc2ccccc2CN1)C(=O)NC(C)c1ccccc1 (some centres not stated),i,i,i,i,i
C[N+](C)(C)CCOC(=O)C1(c2ccccc2)CCCC1,i,i,i,-8.2*,i
CCOC(=O)c1sc(=S)n(C)c1NC(=O)c1ccccc1Cl,i,i,i,i,i
COc1ccccc1/C=N/OCc1cc(C(C)=O)ccc1OC,i,i,i,i,i
COCCn1c(SCC(=O)N(C(C)C)C(C)C)nnc1-c1cc2ccccc2cc1O,i,6.6*,i,i,i
COc1ccccc1NS(=O)(=O)c1cc([N+](=O)[O-])ccc1N/N=C/c1sc(N2CCOCC2)nc1-c1ccccc1,i,i,-8*,i,i
COc1ccc(-c2csc3ncnc(N4CCN(CCO)CC4)c23)cc1,i,i,i,i,i
CCOC(=O)c1sc(=S)n(-c2ccccc2Cl)c1SC,i,10*,i,-8.8*,i
CCCCOc1ccc(Br)cc1/C(C)=N/NC1=NCCN1,i,i,i,-8.1*,i
CSc1ccc(CN(C)C(=O)C23CC4CC(CC(Cl)(C4)C2)C3)cc1,i,i,i,i,i
COc1ccc(Br)cc1S(=O)(=O)NCc1ccccc1,i,i,-4.9*,i,i
CCOc1ccc(NC2OCC(O)C(O)C2O)c([N+](=O)[O-])c1 (configuration not stated),i,i,-5.1*,i,i
COc1cc(C(=O)Nc2cnc(NC(=O)C(C)C)cc2C)cc(OC)c1OC,i,i,-5.7*,i,i
Cc1cc(C)c2nc(C)cc(Nc3ccc(C(=O)N4CCOCC4)cc3)c2c1,i,i,i,i,i
CCOC(=O)c1c(C)[nH]c(C2=NNC(=Nc3cccc(Cl)c3)SC2)c1C,i,22*,i,i,i
